Test results taken from ChEMBL document CHEMBL4184148 (Bioorg Med Chem Lett, 2017).

Experiments:
[1] = molecular target: Ribosomal protein S6 kinase alpha-3 (Homo sapiens) (UniProt P51812); assay: Binding affinity to wild-type human partial length C-terminal RSK3 kinase domain 2 (V403 to K700 residues) expressed in Escherichia coli BL21 at 1 uM by Kinomescan method relative to control
[2] = molecular target: Serine/threonine-protein kinase 17A (Homo sapiens) (UniProt Q9UEE5); assay: Binding affinity to wild-type human partial length DRAK1 (R32 to E363 residues) expressed in Escherichia coli BL21 at 1 uM by Kinomescan method relative to control
[3] = molecular target: Cyclin-dependent kinase 15 (Homo sapiens) (UniProt Q96Q40); assay: Binding affinity to wild-type human full length PFTAIRE2 (M1 to W384 residues) expressed in Escherichia coli BL21 at 1 uM by Kinomescan method relative to control
Sequence of Cyclin-dependent kinase 15 (Homo sapiens) (Q96Q40 whole entry, the tested form may be a part): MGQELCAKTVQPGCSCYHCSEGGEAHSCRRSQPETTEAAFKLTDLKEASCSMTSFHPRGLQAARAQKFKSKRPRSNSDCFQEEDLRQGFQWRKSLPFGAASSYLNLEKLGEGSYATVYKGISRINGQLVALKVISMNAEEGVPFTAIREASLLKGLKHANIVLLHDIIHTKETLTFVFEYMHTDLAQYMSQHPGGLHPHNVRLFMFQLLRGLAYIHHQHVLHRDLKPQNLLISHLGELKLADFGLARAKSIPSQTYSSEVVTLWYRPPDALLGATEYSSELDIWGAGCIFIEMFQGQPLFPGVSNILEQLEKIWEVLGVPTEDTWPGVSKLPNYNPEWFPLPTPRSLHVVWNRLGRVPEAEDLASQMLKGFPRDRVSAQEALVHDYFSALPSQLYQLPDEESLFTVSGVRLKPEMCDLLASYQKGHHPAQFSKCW
In short: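 Kinome-wide competition binding panel run by an outside provider, with each compound tested at a single concentration. Activity is read against the kinase panel.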

[4] = molecular target: Receptor-interacting serine/threonine-protein kinase 2 (Homo sapiens) (UniProt O43353); assay: Binding affinity to wild-type human partial length RIPK2 (M1 to K310 residues) expressed in Escherichia coli BL21 at 1 uM by Kinomescan method relative to control
Sequence of Receptor-interacting serine/threonine-protein kinase 2 (Homo sapiens) (O43353 whole entry, the tested form may be a part, canonical isoform): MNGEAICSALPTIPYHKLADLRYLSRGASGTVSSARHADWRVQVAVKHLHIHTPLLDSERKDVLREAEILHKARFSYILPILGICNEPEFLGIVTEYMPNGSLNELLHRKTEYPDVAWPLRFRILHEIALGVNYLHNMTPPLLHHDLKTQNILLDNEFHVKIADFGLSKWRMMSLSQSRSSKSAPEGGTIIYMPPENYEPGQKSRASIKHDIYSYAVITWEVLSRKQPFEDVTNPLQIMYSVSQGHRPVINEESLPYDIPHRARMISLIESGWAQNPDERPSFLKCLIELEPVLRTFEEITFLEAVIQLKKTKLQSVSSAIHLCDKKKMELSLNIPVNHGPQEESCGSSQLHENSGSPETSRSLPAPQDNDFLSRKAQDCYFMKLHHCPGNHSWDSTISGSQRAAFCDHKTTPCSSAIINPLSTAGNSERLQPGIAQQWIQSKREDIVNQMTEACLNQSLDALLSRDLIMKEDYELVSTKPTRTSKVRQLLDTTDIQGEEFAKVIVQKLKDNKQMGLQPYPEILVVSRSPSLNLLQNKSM

[5] = molecular target: Phosphatidylinositol 4,5-bisphosphate 3-kinase catalytic subunit alpha isoform (Homo sapiens) (UniProt P42336); assay: Binding affinity to wild-type human partial length PIK3CA (R108 to N1068 residues) expressed in HEK293 cells at 1 uM by Kinomescan method relative to control; format: cell-based
[6] = molecular target: Mitogen-activated protein kinase kinase kinase 15 (Homo sapiens) (UniProt Q6ZN16); assay: Binding affinity to wild-type human partial length MAP3K15 (T625 to L932 residues) expressed in HEK293 cells at 1 uM by Kinomescan method relative to control; format: cell-based
[7] = molecular target: Dual specificity mitogen-activated protein kinase kinase 1 (Homo sapiens) (UniProt Q02750); assay: Binding affinity to wild-type human full length MEK1 (M1 to V393 residues) expressed in HEK293 cells at 1 uM by Kinomescan method relative to control; format: cell-based
In short: (§1)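 Run as one kinome-wide competition binding panel with each compound at a single fixed concentration. Results were plotted as a kinome-wide selectivity map.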

[8] = molecular target: Mitogen-activated protein kinase 9 (Homo sapiens) (UniProt P45984); assay: Binding affinity to wild-type human full length JNK2 (M1 to Q382 residues) expressed in HEK293 cells at 1 uM by Kinomescan method relative to control; format: cell-based; in short: as §1
[9] = molecular target: Mitogen-activated protein kinase 15 (Homo sapiens) (UniProt Q8TD08); assay: Binding affinity to wild-type human partial length ERK8 (M1 to P437 residues) expressed in Escherichia coli BL21 at 1 uM by Kinomescan method relative to control
[10] = tested on: Receptor-type tyrosine-protein kinase FLT3 (Homo sapiens), P36888 [N841I]; assay: Binding affinity to human partial length FLT3 N841I mutant (V592 to Y969 residues) expressed in Escherichia coli BL21 at 1 uM by Kinomescan method relative to control
[11] = molecular target: Tyrosine-protein kinase Fes/Fps (Homo sapiens) (UniProt P07332); assay: Binding affinity to wild-type human partial length FES (I527 to R822 residues) expressed in Escherichia coli BL21 at 1 uM by Kinomescan method relative to control
[12] = tested on: Proto-oncogene tyrosine-protein kinase receptor Ret (Homo sapiens), P07949 [M918T]; assay: Binding affinity to human partial length RET M918T mutant (E713 to D1014 residues) expressed in Escherichia coli BL21 at 1 uM by Kinomescan method relative to control
[13] = molecular target: Serine/threonine-protein kinase 24 (Homo sapiens) (UniProt Q9Y6E0); assay: Binding affinity to wild-type human partial length MST3 (A30 to S311 residues) expressed in Escherichia coli BL21 at 1 uM by Kinomescan method relative to control
[14] = molecular target: Serine/threonine-protein kinase N1 (Homo sapiens) (UniProt Q16512); assay: Binding affinity to wild-type human partial length PKN1 (E598 to C948 residues) expressed in Escherichia coli BL21 at 1 uM by Kinomescan method relative to control
Sequence of Serine/threonine-protein kinase N1 (Homo sapiens) (Q16512 2-942 limits assumed): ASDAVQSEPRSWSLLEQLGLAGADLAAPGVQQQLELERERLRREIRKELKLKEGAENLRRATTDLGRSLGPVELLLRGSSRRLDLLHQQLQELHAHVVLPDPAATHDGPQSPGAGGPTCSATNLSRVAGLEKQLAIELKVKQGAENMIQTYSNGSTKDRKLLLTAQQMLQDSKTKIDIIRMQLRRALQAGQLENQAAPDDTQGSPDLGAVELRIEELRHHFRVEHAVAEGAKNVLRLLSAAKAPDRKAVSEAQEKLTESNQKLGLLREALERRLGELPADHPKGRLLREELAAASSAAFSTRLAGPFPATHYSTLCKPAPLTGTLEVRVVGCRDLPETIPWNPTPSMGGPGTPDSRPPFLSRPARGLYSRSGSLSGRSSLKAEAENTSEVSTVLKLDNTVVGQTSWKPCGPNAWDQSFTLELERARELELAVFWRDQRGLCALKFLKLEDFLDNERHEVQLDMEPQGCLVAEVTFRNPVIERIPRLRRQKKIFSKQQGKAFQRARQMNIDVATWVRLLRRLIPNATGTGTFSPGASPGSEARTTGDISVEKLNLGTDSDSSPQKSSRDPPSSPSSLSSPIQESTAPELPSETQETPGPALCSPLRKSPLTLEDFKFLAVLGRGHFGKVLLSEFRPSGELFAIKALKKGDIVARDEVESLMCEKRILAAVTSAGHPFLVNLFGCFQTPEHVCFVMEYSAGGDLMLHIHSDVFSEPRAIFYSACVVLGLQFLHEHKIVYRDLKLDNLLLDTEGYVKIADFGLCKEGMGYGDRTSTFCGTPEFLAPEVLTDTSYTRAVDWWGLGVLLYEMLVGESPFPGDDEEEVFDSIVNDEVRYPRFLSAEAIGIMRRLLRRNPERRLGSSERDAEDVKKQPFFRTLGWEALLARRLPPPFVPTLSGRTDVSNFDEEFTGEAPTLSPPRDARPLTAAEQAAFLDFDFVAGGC

[15] = molecular target: Ephrin type-B receptor 2 (Homo sapiens) (UniProt P29323); assay: Binding affinity to wild-type human partial length EPHB2 (I597 to L902 residues) expressed in Escherichia coli BL21 at 1 uM by Kinomescan method relative to control
[16] = molecular target: Dual specificity tyrosine-phosphorylation-regulated kinase 1A (Homo sapiens) (UniProt Q13627); assay: Binding affinity to wild-type human partial length DYRK1A (H129 to S509 residues) expressed in HEK293 cells at 1 uM by Kinomescan method relative to control; format: cell-based
[17] = molecular target: Serine/threonine-protein kinase LATS1 (Homo sapiens) (UniProt O95835); assay: Binding affinity to wild-type human partial length LATS1 (Q678 to V1130 residues) expressed in Escherichia coli BL21 at 1 uM by Kinomescan method relative to control
[18] = molecular target: Serine/threonine-protein kinase NIM1 (Homo sapiens) (UniProt Q8IY84); assay: Binding affinity to wild-type human partial length NIM1 (Q44 to N355 residues) expressed in HEK293 cells at 1 uM by Kinomescan method relative to control; format: cell-based
Sequence of Serine/threonine-protein kinase NIM1 (Homo sapiens) (Q8IY84 whole entry, the tested form may be a part): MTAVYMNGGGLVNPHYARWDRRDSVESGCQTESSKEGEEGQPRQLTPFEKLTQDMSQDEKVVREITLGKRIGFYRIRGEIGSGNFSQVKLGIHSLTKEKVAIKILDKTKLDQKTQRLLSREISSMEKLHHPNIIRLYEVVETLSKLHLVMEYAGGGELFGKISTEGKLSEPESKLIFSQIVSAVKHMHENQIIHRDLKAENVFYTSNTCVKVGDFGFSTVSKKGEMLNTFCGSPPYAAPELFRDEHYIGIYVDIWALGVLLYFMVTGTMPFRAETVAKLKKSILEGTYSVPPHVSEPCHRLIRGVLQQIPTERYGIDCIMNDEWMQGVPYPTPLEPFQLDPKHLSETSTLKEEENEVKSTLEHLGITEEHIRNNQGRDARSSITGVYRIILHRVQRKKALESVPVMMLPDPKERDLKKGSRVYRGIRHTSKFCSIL

[19] = molecular target: MAP kinase-interacting serine/threonine-protein kinase 1 (Homo sapiens) (UniProt Q9BUB5); assay: Binding affinity to wild-type human full length MKNK1 (M1 to L424 residues) expressed in HEK293 cells at 1 uM by Kinomescan method relative to control; format: cell-based; in short: as §1
[20] = tested on: Phosphatidylinositol 4,5-bisphosphate 3-kinase catalytic subunit alpha isoform (Homo sapiens), P42336 [I800L]; assay: Binding affinity to human partial length PIK3CA I800L mutant (R108 to N1068 residues) expressed in HEK293 cells at 1 uM by Kinomescan method relative to control; format: cell-based
[21] = molecular target: Bromodomain-containing protein 4 (Homo sapiens, UniProt O60885); assay: Inhibition of BRD4 (unknown origin) by AlphaScreen assay
[22] = molecular target: STE20-like serine/threonine-protein kinase (Homo sapiens) (UniProt Q9H2G2); assay: Binding affinity to wild-type human partial length SLK (S14 to A307 residues) expressed in Escherichia coli BL21 at 1 uM by Kinomescan method relative to control
Sequence of STE20-like serine/threonine-protein kinase (Homo sapiens) (Q9H2G2 whole entry, looked up, the tested form may be a part): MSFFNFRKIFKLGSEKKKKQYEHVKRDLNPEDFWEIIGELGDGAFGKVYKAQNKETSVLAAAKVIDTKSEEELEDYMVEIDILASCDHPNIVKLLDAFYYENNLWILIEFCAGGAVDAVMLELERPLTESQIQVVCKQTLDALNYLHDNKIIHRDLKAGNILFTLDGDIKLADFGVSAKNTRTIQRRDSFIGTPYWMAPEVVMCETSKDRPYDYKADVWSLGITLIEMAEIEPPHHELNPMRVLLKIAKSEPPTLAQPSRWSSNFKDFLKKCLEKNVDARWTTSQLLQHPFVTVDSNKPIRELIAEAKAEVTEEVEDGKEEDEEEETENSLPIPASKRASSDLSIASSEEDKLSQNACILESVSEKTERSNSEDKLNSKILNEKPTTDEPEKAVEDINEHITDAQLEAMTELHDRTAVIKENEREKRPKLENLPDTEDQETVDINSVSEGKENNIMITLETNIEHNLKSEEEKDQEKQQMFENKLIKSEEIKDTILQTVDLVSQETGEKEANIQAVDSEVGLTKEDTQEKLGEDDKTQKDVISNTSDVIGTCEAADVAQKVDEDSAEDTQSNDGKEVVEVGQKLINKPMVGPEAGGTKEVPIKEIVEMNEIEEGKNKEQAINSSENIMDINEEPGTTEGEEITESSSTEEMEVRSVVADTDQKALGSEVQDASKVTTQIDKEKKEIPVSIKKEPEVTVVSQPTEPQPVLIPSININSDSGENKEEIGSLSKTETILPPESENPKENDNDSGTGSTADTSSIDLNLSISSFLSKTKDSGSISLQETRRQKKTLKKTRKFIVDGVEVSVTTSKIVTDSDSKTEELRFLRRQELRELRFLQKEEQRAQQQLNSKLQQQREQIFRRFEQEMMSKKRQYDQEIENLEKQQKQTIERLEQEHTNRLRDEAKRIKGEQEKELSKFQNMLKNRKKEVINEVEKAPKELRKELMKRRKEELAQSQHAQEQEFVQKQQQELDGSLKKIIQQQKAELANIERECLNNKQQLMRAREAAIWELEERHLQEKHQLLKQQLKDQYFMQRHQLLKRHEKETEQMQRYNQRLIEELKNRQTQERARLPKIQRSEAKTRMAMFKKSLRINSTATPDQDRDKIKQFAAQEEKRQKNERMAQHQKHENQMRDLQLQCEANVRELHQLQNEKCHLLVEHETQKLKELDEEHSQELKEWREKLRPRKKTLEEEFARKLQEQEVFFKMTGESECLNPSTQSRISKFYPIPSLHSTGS

[23] = molecular target: TGF-beta receptor type-1 (Homo sapiens) (UniProt P36897); assay: Binding affinity to wild-type human partial length TGFBR1 (D179 to M503 residues) expressed in Escherichia coli BL21 at 1 uM by Kinomescan method relative to control
Sequence of TGF-beta receptor type-1 (Homo sapiens) (P36897 whole entry, the tested form may be a part): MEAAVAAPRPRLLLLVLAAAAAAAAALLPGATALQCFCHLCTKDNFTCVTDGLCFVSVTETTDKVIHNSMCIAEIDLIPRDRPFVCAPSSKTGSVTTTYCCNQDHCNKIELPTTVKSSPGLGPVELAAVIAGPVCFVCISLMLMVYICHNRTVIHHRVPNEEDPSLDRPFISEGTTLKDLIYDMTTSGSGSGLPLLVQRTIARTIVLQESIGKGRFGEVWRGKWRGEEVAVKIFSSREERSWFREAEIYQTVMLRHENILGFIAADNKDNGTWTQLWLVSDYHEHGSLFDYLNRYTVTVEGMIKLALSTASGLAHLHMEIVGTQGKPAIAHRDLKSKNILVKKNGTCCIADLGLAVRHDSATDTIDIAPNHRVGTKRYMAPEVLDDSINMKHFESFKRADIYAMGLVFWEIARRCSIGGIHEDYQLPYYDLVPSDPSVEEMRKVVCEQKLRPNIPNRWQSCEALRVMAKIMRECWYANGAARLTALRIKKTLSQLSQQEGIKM

[24] = molecular target: Epidermal growth factor receptor (Homo sapiens) (UniProt P00533); assay: Binding affinity to wild-type human partial length EGFR (R669 to V1011 residues) expressed in Escherichia coli BL21 at 1 uM by Kinomescan method relative to control
[25] = molecular target: Cyclin-dependent kinase-like 3 (Homo sapiens) (UniProt Q8IVW4); assay: Binding affinity to wild-type human partial length CDKL3 (M1 to D327 residues) expressed in Escherichia coli BL21 at 1 uM by Kinomescan method relative to control
Sequence of Cyclin-dependent kinase-like 3 (Homo sapiens) (Q8IVW4 whole entry, looked up, the tested form may be a part): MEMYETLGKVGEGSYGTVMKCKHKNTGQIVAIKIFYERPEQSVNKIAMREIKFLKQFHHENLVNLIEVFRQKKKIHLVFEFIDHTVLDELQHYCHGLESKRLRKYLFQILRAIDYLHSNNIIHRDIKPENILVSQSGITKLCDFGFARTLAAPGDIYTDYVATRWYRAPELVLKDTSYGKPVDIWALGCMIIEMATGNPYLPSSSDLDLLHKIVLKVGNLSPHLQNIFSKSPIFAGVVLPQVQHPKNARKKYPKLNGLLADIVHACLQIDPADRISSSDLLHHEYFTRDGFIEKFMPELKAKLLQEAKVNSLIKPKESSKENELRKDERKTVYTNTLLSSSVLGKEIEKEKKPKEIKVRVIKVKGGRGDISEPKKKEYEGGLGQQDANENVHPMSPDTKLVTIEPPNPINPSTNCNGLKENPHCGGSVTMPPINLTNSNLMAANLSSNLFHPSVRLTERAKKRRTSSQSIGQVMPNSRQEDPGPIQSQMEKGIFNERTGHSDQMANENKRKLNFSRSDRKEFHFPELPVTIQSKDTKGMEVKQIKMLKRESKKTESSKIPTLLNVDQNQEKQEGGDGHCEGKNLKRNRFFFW

Structure (SMILES) | Activity [1] [%] | Activity [2] [%] | Activity [3] [%] | Activity [4] [%] | Activity [5] [%] | Activity [6] [%] | Activity [7] [%] | Activity [8] [%] | Activity [9] [%] | Activity [10] [%] | Activity [11] [%] | Activity [12] [%] | Activity [13] [%] | Activity [14] [%] | Activity [15] [%] | Activity [16] [%] | Activity [17] [%] | Activity [18] [%] | Activity [19] [%] | Activity [20] [%] | other results
CCC(=O)Nc1ccc(C(=O)Nc2ccc(Nc3ncc4c(n3)N(C)c3ccc(C)cc3C(=O)N4C)cc2)cc1 | 85 | 100 | 100 | 98 | 87 | 62 | 52 | 91 | 94 | 81 | 99 | 71 | 100 | 100 | 93 | 73 | 100 | 100 | 96 | 78 | IC50 [21]: 34 µM; Activity [22]: 87%; Activity [23]: 97%; Activity [24]: 69%; Activity [25]: 95%
C=CC(=O)Nc1ccc(C(=O)Nc2ccc(Nc3ncc4c(n3)N(C)c3ccc(C)cc3C(=O)N4C)cc2)cc1 | 100 | 93 | 99 | 89 | 76 | 100 | 100 | 92 | 96 | 100 | 90 | 87 | 100 | 82 | 96 | 96 | 99 | 98 | 95 | 76 | IC50 [21]: 37 µM; Activity [22]: 94%; Activity [23]: 89%; Activity [24]: 83%; Activity [25]: 98%
